Data from ChEMBL document CHEMBL1144943, “New amide-bearing benzolactam-based protein kinase C modulators induce enhanced secretion of the amyloid precursor protein metabolite sAPPalpha” (J Med Chem, 2003).
pKi: −log10 of the molar value.

Tests used:
Mus musculus [1] = organism: Mus musculus; assay: Compound was evaluated for induction of hyperplasia after single application at dose 10 (micro/application); 1-2; type: functional
Mus musculus [2] = organism: Mus musculus; assay: Compound was evaluated for induction of hyperplasia after single application at dose 1 (micro/application); 1-2; type: functional
Mus musculus [3] = organism: Mus musculus; assay: Compound was evaluated for induction of hyperplasia after four applications at dose 3 (micro/application); 1-2; type: functional
AG06848 cell line = assay: Ability to enhance […] secretion using human fibroblast AG06848 cell line at 1 uM concentration; type: functional; parameters: unit not given here
Procedure, shortened: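 AD-patient fibroblasts (AG06848) grown to confluence (about 4–5 days), switched to serum-free DMEM for 2 h, then exposed to 1 μM compound for 3 h with DMSO (below 1%) as solvent control. sAPPα in conditioned medium measured by SDS-PAGE immunoblot with antibody 6E10, loading corrected for total cell protein. Densitometry expressed relative to DMSO-treated cells; 3–6 independent experiments.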

Mus musculus [4] = organism: Mus musculus; assay: Compound was evaluated for induction of hyperplasia after four applications at dose 10 (micro/application); 1-3; type: functional
Mus musculus [5] = organism: Mus musculus; assay: Compound was evaluated for induction of hyperplasia after four applications at dose 1 (micro/application); 1-2; type: functional
Mus musculus [6] = organism: Mus musculus; assay: Compound was evaluated for induction of hyperplasia after single application at dose 3 (micro/application); 1-2; type: functional
[7] = biological target: Protein kinase C alpha type (Homo sapiens, UniProt P17252); assay: Displacement of PDBU from recombinant Protein kinase C alpha with phosphatidylserine
Mus musculus [8] = organism: Mus musculus; assay: Compound was evaluated for induction of hyperplasia after four application at dose 3 (micro/application); type: functional
Mus musculus [9] = organism: Mus musculus; assay: Compound was evaluated for induction of hyperplasia after single application at dose 300 (micro/application); type: functional
Mus musculus [10] = organism: Mus musculus; assay: Compound was evaluated for induction of hyperplasia after four application at dose 10 (micro/application); type: functional
Mus musculus [11] = organism: Mus musculus; assay: Compound was evaluated for induction of hyperplasia after single application at dose 100 (micro/application); type: functional
Mus musculus [12] = organism: Mus musculus; assay: Compound was evaluated for induction of hyperplasia after four application at dose 100 (micro/application); type: functional
Mus musculus [13] = organism: Mus musculus; assay: Compound was evaluated for induction of hyperplasia after four application at dose 30 (micro/application); type: functional
Mus musculus [14] = organism: Mus musculus; assay: Compound was evaluated for induction of hyperplasia after four application at dose 300 (micro/application); type: functional
Mus musculus [15] = organism: Mus musculus; assay: Compound was evaluated for induction of hyperplasia after single application at dose 30 (micro/application); type: functional
Mus musculus [16] = organism: Mus musculus; assay: Compound was evaluated for induction of hyperplasia after single application at dose 3 (micro/application); type: functional
Mus musculus [17] = organism: Mus musculus; assay: Compound was evaluated for induction of hyperplasia after single application at dose 10 (micro/application); type: functional

| Structure (SMILES) | Activity (AG06848 cell line) | pKi [7] | other results |
| --- | --- | --- | --- |
| CC(C)[C@H]1C(=O)N[C@H](CO)Cc2cc(NC(=O)CCCCc3ccc(C(F)(F)F)cc3)ccc2N1C | 30 | 7.90 | Epidermal thickness (Mus musculus [1]): 1; Epidermal thickness (Mus musculus [2]): 1; Epidermal thickness (Mus musculus [3]): 1; Epidermal thickness (Mus musculus [4]): 1; Epidermal thickness (Mus musculus [5]): 1; Epidermal thickness (Mus musculus [6]): 1 |
| CC(C)[C@H]1C(=O)N[C@H](CO)Cc2cc(NC(=O)CCCCc3ccc(CCC(F)(F)C(F)(F)C(F)(F)C(F)(F)C(F)(F)C(F)(F)F)cc3)ccc2N1C | 20 | 8.04 |  |
| CC(C)[C@H]1C(=O)N[C@H](CO)Cc2cc(NC(=O)/C=C/C=C/c3ccc(/C=C/C(F)(F)C(F)(F)C(F)(F)C(F)(F)C(F)(F)C(F)(F)F)cc3)ccc2N1C | 10 | 7.95 |  |
| CC(C)[C@H]1C(=O)N[C@H](CO)Cc2cc(NC(=O)/C=C/C=C/c3cc(C(F)(F)F)cc(C(F)(F)F)c3)ccc2N1C | 20 | 8.25 |  |
| CC(C)[C@H]1C(=O)N[C@H](CO)Cc2cc(NC(=O)/C=C/C=C/c3ccc(C(F)(F)F)cc3)ccc2N1C | 40 | 7.92 | Epidermal thickness (Mus musculus [8]): 1; Epidermal thickness (Mus musculus [9]): 2; Epidermal thickness (Mus musculus [10]): 1; Epidermal thickness (Mus musculus [11]): 1; Epidermal thickness (Mus musculus [12]): 2; Epidermal thickness (Mus musculus [13]): 1; Epidermal thickness (Mus musculus [14]): 3; Epidermal thickness (Mus musculus [15]): 1; Epidermal thickness (Mus musculus [16]): 1; Epidermal thickness (Mus musculus [17]): 1 |
| CC(C)[C@H]1C(=O)N[C@H](CO)Cc2cc(NC(=O)/C=C/C=C/c3ccccc3)ccc2N1C | 20 | 7.80 |  |
| CC(C)[C@H]1C(=O)N[C@H](CO)Cc2cc(NC(=O)CCCCc3cc(C(F)(F)F)cc(C(F)(F)F)c3)ccc2N1C | 0 | 8.11 |  |
| CC(C)[C@H]1C(=O)N[C@H](CO)Cc2cc(NC(=O)CCCCc3ccccc3)ccc2N1C | 30 | 7.47 |  |
| CCCCCC(=O)Nc1ccc2c(c1)C[C@@H](CO)NC(=O)[C@H](C(C)C)N2C | 30 |  |  |
| C/C=C/C=C/C(=O)Nc1ccc2c(c1)C[C@@H](CO)NC(=O)[C@H](C(C)C)N2C | 10 | 5.71 |  |
| CCCCCCCCC#Cc1ccc2c(c1)C[C@@H](CO)NC(=O)[C@H](C(C)C)N2C | 0 |  |  |
